Data on 40 compounds can be found in PubChem BioAssay.

Some of the results follow. Values without a mark were called inactive. Activity calls are given as the source filed them.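 How the source made its calls, unless noted: active means mean inhibition across replicates above the hit cutoff set in the primary screen (cut at about 30% in these data); inactive means the rest.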

Broadly, the inhibition is the change of the read-out against control, counted positive when it falls.

Sequence of Oxysterols receptor LXR-beta (Homo sapiens) (P55055 whole entry, looked up, the tested form may be a part): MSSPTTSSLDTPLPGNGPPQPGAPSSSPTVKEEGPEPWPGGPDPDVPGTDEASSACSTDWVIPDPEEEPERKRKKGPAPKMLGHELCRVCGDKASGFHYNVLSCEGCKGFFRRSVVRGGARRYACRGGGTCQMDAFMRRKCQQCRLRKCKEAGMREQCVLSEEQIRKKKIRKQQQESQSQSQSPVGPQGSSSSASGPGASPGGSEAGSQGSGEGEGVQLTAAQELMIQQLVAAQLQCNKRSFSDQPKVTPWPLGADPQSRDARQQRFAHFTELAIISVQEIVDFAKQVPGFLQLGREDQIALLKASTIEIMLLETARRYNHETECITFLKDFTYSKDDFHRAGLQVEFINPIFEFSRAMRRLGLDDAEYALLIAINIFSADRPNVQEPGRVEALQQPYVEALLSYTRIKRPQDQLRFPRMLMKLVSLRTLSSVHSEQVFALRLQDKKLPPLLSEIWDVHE
Sequence of (Lyso)-N-acylphosphatidylethanolamine lipase (Mus musculus) (Q8VD66 whole entry, looked up): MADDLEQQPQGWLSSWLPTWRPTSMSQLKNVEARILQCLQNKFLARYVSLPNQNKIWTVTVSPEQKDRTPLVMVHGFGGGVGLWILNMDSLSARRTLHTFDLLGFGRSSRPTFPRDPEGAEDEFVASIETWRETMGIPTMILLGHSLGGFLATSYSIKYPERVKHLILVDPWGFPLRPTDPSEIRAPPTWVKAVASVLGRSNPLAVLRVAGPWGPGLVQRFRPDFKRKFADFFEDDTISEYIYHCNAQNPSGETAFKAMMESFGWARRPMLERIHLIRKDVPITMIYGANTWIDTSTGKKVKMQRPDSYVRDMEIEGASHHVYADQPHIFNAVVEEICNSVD

One assay deals with (Lyso)-N-acylphosphatidylethanolamine lipase (Mus musculus) (UniProt Q8VD66). Description: mouse ABHD4 hydrolase blockers, triplicate – biochemical, fluorescence polarization, confirmation (AID 720658).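 Further: 0% = wild-type ABHD4 with DMSO and 100% = catalytically dead S159A mutant with DMSO.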 The conditions noted are these: purified mABHD4, FP-Rh probe fluorescence polarization; at 8.92 µM; active compounds read high. The method, boiled down:
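Test system – wild-type mouse ABHD4 · Doses – single nominal compound dose 8.92 µM, 0.89% DMSO final · Also added – FP-Rh activity-based probe · Technique – fluorescence polarization, excitation 525 nm, emission 598 nm · Incubation – 45 min compound pretreatment plus 60 min FP-Rh labeling, 25 °C · Medium – HEPES-saline buffer with 0.01% Pluronic F-127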
For orientation: In fluorescence polarisation assays a small probe gives low polarisation when free and higher when bound to something large.
`CCC(CO)Oc1cc(NC(=O)c2cccc(F)c2)c2ncn(C(C)C)c2c1` (stereo not given): the inhibition was 1.62%. For the compound `CCOC(=O)[C@H]1Nc2ccc(Cl)cc2[C@@H]2[C@H]1C1CC(c3ccccc31)N2C(=O)OCc1ccccc1` (stereo not given in full), the inhibition is 42% (active). As for `NNc1nc2c(Cl)cccc2s1`, the inhibition is 24%. Turning to `CC/C(=C(/c1ccccc1)c1ccc(OCC[N+](C)(C)C)cc1)c1ccccc1`, the inhibition was 36.6% (active). For `Oc1ccc(/C=N/Nc2ccc(C(F)(F)F)cn2)cc1O`, the inhibition is 34% (active).

`Nc1[nH]c(C(=O)c2ccc(Br)cc2)c(-c2ccc3c(c2)OCO3)c1C(=O)NCCc1c[nH]c2ccccc12`: the inhibition was 36.9% (active).

Turning to `CCCCCCSc1ccc(-c2nc3ccc(Cl)cn3c2NCc2ccccc2)cc1`, the inhibition was 5.45%. Turning to `COc1ccc(Br)cc1/C=N/Nc1ccc(Cl)c(C(=O)O)c1`, the inhibition was 32.5% (active). Consider `Cc1cccc(-n2cnc(C(=O)NNC(=S)Nc3ccccc3)c2)n1`, for which the inhibition is 57.2% (active). On to `CC(C)c1ccc(CC(=O)N2CCC2(C)C(=O)NS(=O)(=O)c2ccc(C(C)(C)C)cc2)cc1` (stereo not given), for which the inhibition was 68.5% (active). With `NC(N)=N/N=C/c1ccc(OCc2ccc(Cl)cc2Cl)cc1`, the inhibition was 46.2% (active). On the same count and under the same terms, in the case of `CC(C)COC(=O)n1c(=O)oc2ccc(S(=O)(=O)N3CCCCC3)cc21` it was 49.4% (active); in that of `COC(=O)c1oc2ccc(Br)cc2c1NC(C)=O`, -0.79%; in that of `COc1cc(C(=O)Nn2c(O)c(C3=c4ccccc4=NC3=O)sc2=S)ccc1O`, 77.4% (active).

In the case of `CCN1C(=O)/C(=C2/Sc3ccccc3N2CCCS(=O)(=O)O)SC1=S`, the inhibition is 24.3%.

Turning to `c1ccc2sc(NN=C3CCCC3)nc2c1`, the inhibition was -1.86%. `O=[N+]([O-])c1cc(Br)c(O)c(/C=N/Nc2nc3ccccc3s2)c1`: the inhibition was 69.5% (active). In the case of `CC(C)(C)C(=O)OCc1nc(-c2ccc(O)c(O)c2)cs1`, the inhibition was 28.1%. In the case of `O=C(COC(=O)c1ccc(O)cc1O)c1ccc2c(c1)OCCO2`, the inhibition is 40.2% (active). Regarding `Cc1oc2cc(Br)c(O)c(Br)c2c1C(=O)c1ccccc1`, the inhibition is 53% (active).

Turning to `Cc1ccc(NC(=O)Cc2nc(COC(=O)C(C)NS(=O)(=O)c3ccc(C)cc3)cs2)cc1` (stereo not given), the inhibition was 7.11%. `O=C(O)c1ccccc1/C=N/Nc1ccc(S(=O)(=O)Nc2ccc(Cl)cc2)cc1[N+](=O)[O-]`: the inhibition is 50.4% (active). Turning to `COc1cc(/C=C2/C(=O)NN(c3cccc(Cl)c3)C2=O)cc(Br)c1O`, the inhibition was 38.8% (active).

As to `Cc1cccc(N2CCN(Cc3nc(C4CC4)no3)CC2)n1`, the inhibition is -2.12%.

As for `C/C(=N\NC(=O)c1ccc(C)cc1)C1C(=O)c2ccccc2C1=O`, the inhibition is 35.3% (active). Consider `COc1ccc(Br)cc1/C=N/Nc1ccc(S(=O)(=O)Nc2ccccc2C(=O)O)cc1[N+](=O)[O-]`, for which the inhibition was 20.7%. The same measure, in the same setting: in the case of `COc1ccc2nc(Nc3nc4ccc(NC(C)=O)cc4s3)sc2c1` it was 39.4% (active). As to `O=C(O)c1ccc(N/N=C/c2cn(-c3ccccc3)nc2-c2cccs2)cc1`, the inhibition is 57.4% (active). Regarding `CCOc1cc(/C=C2/N=C(c3ccc(C(C)(C)C)cc3)OC2=O)cc(Cl)c1OS(C)(=O)=O`, the inhibition is 18.8%.

Another assay concerns the target Oxysterols receptor LXR-beta (Homo sapiens) (UniProt P55055). Description: nonspecific reporter activation via LXR – cell-based, luminescence, HEK293, H. contortus campaign, counter-screen for hcDAF-12 agonist project, confirmation (AID 743027;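 active means mean percent activation of the reporter above a cutoff set as the average over tested compounds plus their standard deviation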). The conditions noted are these: HEK293 Gal4-LXR tk-luc reporter, 24 h, at 6.8 µM, active compounds read high, normalized: DMSO 0%, positive control 100%. The gist of the method: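 Assay system: HEK293 Gal4-LXR luciferase reporter cells; schedule: one-day compound treatment at 37 °C; signal: One-Glo luciferase luminescence; control set: DMSO and positive control; replicates: triplicate wells per compound; doses: 6.8 µM single dose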
A general note: A counterscreen serves to expose hits that act by an unwanted route or on another target.
For the compound `Clc1cccc(-c2nc3nc4ccccc4nc3n2Cc2ccco2)c1`, the activation is 0.26%. The same measure, in the same setting: in the case of `CCOc1ccc(C2c3[nH]c4ccccc4c3CCN2Cc2cn(CC)nc2C)cc1` (stereo not given) it was -0.18%; in that of `NNc1nc2c(Cl)cccc2s1`, -0.01%.

Consider `Cc1ccc(C(=O)O/N=C(\N)c2ccccn2)cc1Cl`, for which the activation was 1.52%. Turning to `COc1ccc(C(=O)Nc2sc(C)c(C)c2CN2CCOCC2)cc1`, the activation was 0.23%.

For `COc1ccccc1-c1nnc(NC(=O)c2ccc3ncsc3c2)o1`, the activation is 0.28%.

As for `C/C(=N/NC(=O)c1ccc(Br)o1)c1ccc(C)o1`, the activation was -0.01%. Take `c1ccc2sc(NN=C3CCCC3)nc2c1`: the activation is 1.38%. On to `N#Cc1c(NC(=O)C2CCCO2)sc2c1CCCCC2` (stereo not given), for which the activation is 1.18%. In the case of `CC(=O)N1C(=O)/C(=C2\SC(=S)N(NC(=O)c3ccc(O)cc3)C2=O)c2ccccc21`, the activation is -0.17%. Consider `O=C(NC(Cc1c[nH]c2ccccc12)C(=O)O)/C(=C/c1ccco1)NC(=O)c1ccccc1` (stereo not given), for which the activation is 0.05%. Take `O=c1[nH]c(CCl)nc2cc(-c3ccc(Cl)cc3)sc12`: the activation is 0.52%.

In the case of `CCn1cc(CN2CCN(CC(C)(C)C)C(CCO)C2)c2ccccc21` (stereo not given), the activation is -0.12%.

The subject of another assay is Nuclear hormone receptor DAF-12 (Haemonchus contortus). The experiment in a line: hcDAF-12 luciferase reporter activation, retest – cell-based, luminescence, HEK293, lit1-tk-luc, triplicate, confirmation (AID 743032;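 active means mean activation across triplicate tests above the threshold derived from the earlier primary screen, cut at about 5.5% in these data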;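 further: 0% = DMSO only wells and 100% = 3 µM Δ7-dafachronic acid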). The conditions noted are these: HEK293 hcDAF-12 lit1-tk-luc reporter, at 6.8 µM, active compounds read high, % of Δ7-dafachronic acid response.
Regarding `Clc1cccc(-c2nc3nc4ccccc4nc3n2Cc2ccco2)c1`, the activation is 5.41%. Regarding `CCOc1ccc(C2c3[nH]c4ccccc4c3CCN2Cc2cn(CC)nc2C)cc1` (stereo not given), the activation was 3.63%. In the case of `NNc1nc2c(Cl)cccc2s1`, the activation was 1.23%. Take `Cc1ccc(C(=O)O/N=C(\N)c2ccccn2)cc1Cl`: the activation was 4.81%. Still for that read-out and setting: in the case of `COc1ccc(C(=O)Nc2sc(C)c(C)c2CN2CCOCC2)cc1` it was 4.47%; in that of `COc1ccccc1-c1nnc(NC(=O)c2ccc3ncsc3c2)o1`, 10.3% (active); in that of `C/C(=N/NC(=O)c1ccc(Br)o1)c1ccc(C)o1`, 4.27%.

On to `c1ccc2sc(NN=C3CCCC3)nc2c1`, for which the activation was 6.89% (active). For `N#Cc1c(NC(=O)C2CCCO2)sc2c1CCCCC2` (stereo not given), the activation was 6.65% (active). With `CC(=O)N1C(=O)/C(=C2\SC(=S)N(NC(=O)c3ccc(O)cc3)C2=O)c2ccccc21`, the activation was 1.25%. In the case of `O=C(NC(Cc1c[nH]c2ccccc12)C(=O)O)/C(=C/c1ccco1)NC(=O)c1ccccc1` (stereo not given), the activation is 3.64%. For the compound `O=c1[nH]c(CCl)nc2cc(-c3ccc(Cl)cc3)sc12`, the activation is 1.27%. `CCn1cc(CN2CCN(CC(C)(C)C)C(CCO)C2)c2ccccc21` (stereo not given): the activation was 3.73%.
